Bioassay records as filed in PubChem.
An excerpt weighted towards active compounds, which were near 3.1% of everything screened.
SIRT5 inh: sirtuin-5 (human) deacylase inhibition; Q9NXA8; Purified SirT5, succinyl-peptide AMC, trypsin-coupled fluorescence; inhibition, % at 15 µM; 330,000 compounds, 1.1% hits; in the data active means inhibition above about 15%; inconclusive means no clear call, values can overlap the other calls
Target sequence (Q9NXA8 whole entry, looked up): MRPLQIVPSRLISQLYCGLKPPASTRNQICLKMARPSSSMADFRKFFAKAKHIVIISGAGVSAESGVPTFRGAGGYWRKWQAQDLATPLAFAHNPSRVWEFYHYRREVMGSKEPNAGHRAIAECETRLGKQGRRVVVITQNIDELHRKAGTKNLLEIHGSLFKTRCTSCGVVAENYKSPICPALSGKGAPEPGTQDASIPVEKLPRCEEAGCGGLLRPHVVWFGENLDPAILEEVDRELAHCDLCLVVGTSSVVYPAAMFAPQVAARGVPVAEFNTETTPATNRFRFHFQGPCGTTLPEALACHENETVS
ERAP1 HTS inh: blocks human ERAP1 aminopeptidase activity | Q9NZ08 | recombinant ERAP1, Leu-AMC fluorescence, 60 min | inhibition, % at 10.7 µM | 340,000 compounds, 0.15% hits;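 active means mean replicate inhibition of at least 30%, or all replicates individually reaching that 30% level; inactive means mean below 30% and not every replicate reaching it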;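 further: 0% = neutral control wells and 100% = L-leucinethiol positive control wells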
S100A4 MyoIIA: inhibitors of human S100A4 binding to myosin IIA peptide. P26447. S100A4/TAMRA-MyoIIA peptide fluorescence polarization. inhibition, % at 10.7 µM. 360,000 compounds, 0.14% hits;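 active means mean inhibition of at least 70% across replicates, with every replicate also reaching that level; inconclusive means mean inhibition reaches 70% but some replicates fall short; inactive means mean inhibition below 70%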
Target sequence (P26447 whole entry, looked up): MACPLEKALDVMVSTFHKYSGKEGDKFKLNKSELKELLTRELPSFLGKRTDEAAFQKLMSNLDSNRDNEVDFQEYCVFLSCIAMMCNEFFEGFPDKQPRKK
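Material: human S100A4 monomer with TAMRA-labelled myosin IIA peptide; buffer or medium: HEPES pH 7.2 with CaCl2, KCl, NaCl, DTT, Triton; compound dosing: one concentration per compound; schedule: 5 min incubation before reading; benchmarks: neutral control DMSO, positive control TFP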
F508del corr: correctors of CFTR F508del function in bronchial epithelial cells; activity (quench increase), % at 7.58 µM; 350,000 compounds, 0.36% hits; CFBE cells, YFP halide quenching; stimulated with forskolin plus potentiator P3; % fluorescence drop versus neutral controls;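 active means mean added fluorescence quench of at least 8% versus neutral control, with both replicates also reaching 8%; inconclusive means only one of the mean or replicate conditions met; inactive means mean below 8% and not both replicates reaching 8%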;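 further: cells transiently co-express mutant CFTR-F508del with the halide-sensitive YFP; corrector assay measuring rescue of mutant channel to the surface after 24 h compound exposure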
Ecoli rRNA inh: inhibitors of bacterial rRNA selective over humanized ribosomes; AID 720706; E. coli WT GFP vs humanized-ribosome RFP mutants, fluorescence, 24 h; stronger effect = lower value; DMSO median 0, no signal -100; 350,000 compounds, 1.6% hits; GFP signal change (wild-type ribosome), % (no concentration beside the values);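 active means significant combined selectivity score with lowered wild-type GFP, culture density cut under 30%, mutant RFP and density less affected; inactive means any of these conditions unmet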
AID977621: wild-type E. coli growth inhibition versus H69 humanized strain – H69 mutant RFP, wild-type GFP, cherry-pick, dose response | shares compounds with Ecoli rRNA inh | fluorescence, 24 h | activity change, negative = inhibition at 50 µM | 1,900 tested, under 10 active;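 active means Wild-type ribosome reporter drop at least double the humanized mutant ribosome reporter drop, growth loss under a set limit; inconclusive means no clear call, values can overlap the other calls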;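 further: wild-type GFP and H69 mutant RFP strains grown together 50/50 in each well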
AID977628: growth of wild-type and h24-humanized E. coli strains – h24 mutant RFP vs wild-type GFP, cherry-pick, dose response; shares compounds with Ecoli rRNA inh; 1,900 tested, under 10 active; activity change, negative = inhibition at 50 µM; E. coli WT GFP strain growth, fluorescence, 24 h;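 active means compound lowering the normal-ribosome reporter at least twice as much as the humanized-ribosome reporter, growth loss under a set limit; inconclusive means no clear call, values can overlap the other calls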;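 further: wild-type GFP and h24 humanized RFP strains co-cultured 1 to 1 per well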
Starred values were filed as active, the others as inactive; ? = inconclusive; / = no result given.

SMILES | SIRT5 inh | ERAP1 HTS inh | S100A4 MyoIIA | F508del corr | Ecoli rRNA inh | AID977621 | AID977628
COc1ccc(CN(C)C[C@@H]2Oc3c(NS(C)(=O)=O)cccc3C(=O)N([C@H](C)CO)C[C@H]2C)cc1 | 3 | 0 | 0 | 0 | -2 | / | /
Cc1cccc(OCCn2c(=O)oc3ccc(C)cc32)c1 | 0 | -3 | -2 | -2 | -27* | 2.7 | -1.3
O=S(=O)(Nc1ccc(-c2cn3ccccc3n2)cc1)c1ccccc1 | -2 | 1 | -4 | -1 | -9 | / | /
CCOC(=O)c1ccc(NC(=O)c2ccc(OC(C)C)c(OC)c2)cc1 | 2 | 1 | -7 | 1 | -26* | -3.6 | -7.8
C[C@@H]1CN([C@@H](C)CO)C(=O)c2ccccc2-c2ccccc2CO[C@H]1CN(C)S(=O)(=O)c1ccc(F)cc1 | -2 | 2 | -2 | 0 | 0 | / | /
Cn1c(=O)c2c(-c3ccccc3)n(-c3cc([N+](=O)[O-])ccc3N)cc2n(C)c1=O | -4 | 13 | -1 | -1 | -14* | -26 | -21
O=c1c2ccccc2nc(SCc2ccccc2)n1CC1CCCO1 (stereo unspecified) | -2 | 21 | -4 | -2 | -21* | -12 | -18
CN1c2ccc(-c3cccc(F)c3)cc2[C@H]2[C@H](CCN2S(=O)(=O)c2cccc(F)c2)[C@@H]1CO | 3 | 1 | 4 | 0 | -3 | / | /
C[C@@H]1CN([C@H](C)CO)S(=O)(=O)c2ccc(-c3cccc(C#N)c3)cc2O[C@H]1CN(C)C(=O)c1ccc(F)cc1 | 1 | -2 | -5 | -4 | -10 | / | /
C=CC(COCc1ccccc1)N(C(=O)OC(C)(C)C)S(=O)(=O)c1ccccc1Br (stereo unspecified) | / | 0 | 3 | 5 | 2 | / | /
CC(=O)c1ccc(NC(=O)c2ccc([N+](=O)[O-])o2)cc1 | -2 | -1 | 2 | 6 | -15* | / | -6
COc1ccccc1Nc1nnc(SCC2CCCCO2)s1 (stereo unspecified) | -2 | 0 | 7 | 3 | -24 | / | /
O=C(N/N=C/c1ccc([N+](=O)[O-])cc1)c1cc(-c2ccc3c(c2)OCO3)n[nH]1 | -5 | -1 | 2 | -1 | -2 | / | /
N#Cc1ccsc1NC(=O)CSc1nnc(NC2CC2)s1 | / | -5 | 3 | 2 | -12* | -13 | -8.7
CCN(CC)c1ccc(C=NN2CCCCCC2)cc1 | -6 | -4 | -1 | 3 | -4 | / | /
CN1C(=O)c2cc(NC(=O)Nc3ccccc3F)ccc2OC[C@H]2O[C@H](CC(=O)O)CC[C@H]21 | / | / | / | 1 | 3 | / | /
CC(=O)N1CCCCN2[C@H](CO)[C@H](c3ccc(-c4cccc(C)c4)cc3)[C@H]2C1 | 1 | -2 | 13 | 3 | -3 | / | /
CC(CCC(=O)O)C1CC[C@@]2(C)C3C(=O)CC4C(C)(C)C(O)CC[C@]4(C)C3C(=O)C[C@]12C (stereo partly specified) | 4 | 2 | 2 | -1 | -22* | -20 | /
O=C(C[n+]1cc(-c2ccc(F)cc2)n2c1CCC2)c1cccs1 | 0 | / | -6 | 2 | -16* | 0.92 | 2.6
COc1ccc(C#Cc2ccc([C@@H]3[C@@H](CO)N4CCCCN(C(=O)Nc5ccccc5F)C[C@H]34)cc2)cc1 | 3 | -2 | 8 | -1 | -35* | -5 | ?
CCn1nc(C)c(Br)c1-c1nc(CS(=O)(=O)c2ccsc2)no1 | -3 | 1 | -3 | -1 | -34* | -11 | ?
CCCCc1cc2c(cc1NC(=O)CN1CCCCC1)OCCO2 | 1 | -1 | -7 | -3 | -18* | / | -10
O=C(O)CC(CC(=O)Nc1ccc2ccccc2n1)c1ccccc1 (stereo unspecified) | 1 | -1 | 0 | 1 | -20* | -3.8 | -1.7
O=C(COc1ccccc1)Nc1nnc(-c2ccco2)o1 | -2 | -2 | -2 | 0 | 23 | / | /
Nc1ccc(C(=O)OCCCc2nc3cc4ccccc4cc3[nH]2)cc1 | -3 | -1 | 4 | 0 | -17* | 0.46 | -0.53
Cc1cc(Br)cn2c(Cc3cccc(Cl)c3)c(-c3ccco3)nc12 | -1 | / | -12 | -1 | -21* | 4.2 | -3.1
COc1ccc(/C=C/C(=O)c2ccc([N+](=O)[O-])o2)cc1OC | -3 | 1 | -2 | 2 | -4 | / | /
